By Kd is commonly meant the constant that tells how readily two partners part at equilibrium. A higher Kd goes with a looser complex. As a reminder, the IC50 is the concentration needed to halve the response being measured. A word on the clearance: it is the volume of plasma or blood freed of the substance per unit of time. The low end stands for inefficient removal, the high end for efficient removal.

From paper PMC10326257 (Acta Pharmaceutica Sinica. B, 2023) come the findings set out here.

Series [1] deals with T1, c-MET (Homo sapiens, UniProt P08581). The series can be described thus: biochemical. The class given is binding.
T1 sequence (P08581 25-1390): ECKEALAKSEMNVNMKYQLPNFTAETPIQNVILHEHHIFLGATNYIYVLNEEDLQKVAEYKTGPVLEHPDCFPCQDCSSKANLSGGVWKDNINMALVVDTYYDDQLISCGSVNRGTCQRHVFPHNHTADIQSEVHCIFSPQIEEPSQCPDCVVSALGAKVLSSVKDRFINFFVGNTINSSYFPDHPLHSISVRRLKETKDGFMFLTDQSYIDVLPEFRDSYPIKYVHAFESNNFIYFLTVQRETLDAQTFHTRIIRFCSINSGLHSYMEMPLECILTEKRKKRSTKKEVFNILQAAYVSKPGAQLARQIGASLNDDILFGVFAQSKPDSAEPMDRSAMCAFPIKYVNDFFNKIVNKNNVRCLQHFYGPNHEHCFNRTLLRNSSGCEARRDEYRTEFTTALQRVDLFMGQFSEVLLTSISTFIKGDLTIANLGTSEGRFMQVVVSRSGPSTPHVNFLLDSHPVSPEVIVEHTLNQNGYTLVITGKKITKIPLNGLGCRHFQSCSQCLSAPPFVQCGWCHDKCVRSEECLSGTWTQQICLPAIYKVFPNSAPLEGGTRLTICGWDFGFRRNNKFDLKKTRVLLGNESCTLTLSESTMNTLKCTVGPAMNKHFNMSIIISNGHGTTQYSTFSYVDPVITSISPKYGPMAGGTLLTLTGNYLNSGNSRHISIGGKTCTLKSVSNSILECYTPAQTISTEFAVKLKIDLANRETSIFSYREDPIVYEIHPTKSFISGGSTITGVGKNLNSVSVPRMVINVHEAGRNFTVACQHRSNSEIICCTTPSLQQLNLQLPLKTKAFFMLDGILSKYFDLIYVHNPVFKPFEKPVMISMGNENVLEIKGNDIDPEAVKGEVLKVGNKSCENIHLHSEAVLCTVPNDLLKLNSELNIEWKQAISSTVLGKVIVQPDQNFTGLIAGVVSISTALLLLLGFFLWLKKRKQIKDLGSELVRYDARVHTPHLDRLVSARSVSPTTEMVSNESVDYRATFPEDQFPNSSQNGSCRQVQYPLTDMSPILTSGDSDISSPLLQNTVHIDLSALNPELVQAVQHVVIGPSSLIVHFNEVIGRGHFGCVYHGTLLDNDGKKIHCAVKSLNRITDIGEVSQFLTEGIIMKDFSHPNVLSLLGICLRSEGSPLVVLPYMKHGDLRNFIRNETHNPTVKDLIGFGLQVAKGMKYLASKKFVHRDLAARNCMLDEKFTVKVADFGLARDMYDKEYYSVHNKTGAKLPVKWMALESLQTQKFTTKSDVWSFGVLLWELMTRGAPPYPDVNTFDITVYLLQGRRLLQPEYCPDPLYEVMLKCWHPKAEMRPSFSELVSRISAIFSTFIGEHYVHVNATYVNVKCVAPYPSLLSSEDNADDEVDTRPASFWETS
The test system of series [2] is EBC-1 cells. The series can be described thus: Cell proliferation inhibition assay. The series is classed as cell-based.
The target of series [3] is T1, c-MET. The series is classed as cell-based. To be noted: Western blot, EBC-1 and Hs746T cells. On the technique in general: A western blot detects proteins with antibodies after separation by electrophoresis.
Series [4] concerns EBC-1 cells. The series can be described thus: Cell apoptosis by flow cytometry. The series is classed as cell-based. To be noted: 48 h. On the technique in general: A flow cytometer gives signals particle by particle.
The test system of the next series is Hs746T cells. The experiment in a line: Cell proliferation inhibition assay. The series is classed as cell-based. The note with it: Homo sapiens, 72 h, read-out: IC50 Hs746T, c-MET-sensitive, 72 h.
In a further series the test system is EBC-1 xenograft tumors. The series can be described thus: EBC-1 xenograft tumor growth model. The class given is in vivo, BALB/c nude mice. To be noted: 10 mg/kg, i.p., qd, 10 days. A digest of the protocol: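 Six-week-old BALB/c nude mice (SPF) received 5 × 10^6 EBC-1 cells subcutaneously in the dorsal flank. At about 80 mm3 they were grouped and dosed at 10 mg/kg i.p. once daily for 10 days; vehicle was 10% DMSO/10% PEG300/5% Tween 80/75% H2O. Calipers and body weight were read every 2 days. V = L×W²/2, and TGI used median volumes. Tumors were weighed at the end, n = 6.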

In a further series the test system is HepG2 cells. The series can be described thus: Cell proliferation inhibition assay. The series is classed as cell-based. The note with it: Homo sapiens, HepG2, 72 h, read-out: IC50 HepG2.
The test system of another series is A549 cells. The series can be described thus: Cell proliferation inhibition assay. The series is classed as cell-based. To be noted: Homo sapiens, A549, 72 h, read-out: IC50 A549.
Series [5] in a line: Pharmacokinetic study in rats. To be noted: male, Sprague-Dawley, rat, in vivo, iv, 1 mg/kg, CL. Set-up: species or system Male Sprague–Dawley (SD) rats.

`CN1C(=O)CCC(N2C(=O)c3ccc(N4CCN(C(=O)CN5CCC(COc6cnc(-c7cccc(Cn8nc(-c9cccc(C#N)c9)ccc8=O)c7)nc6)CC5)CC4)cc3C2=O)C1=O` (centres unmarked) [D16] gave a dissociation constant (Kd) at c-MET [1] of 345 nM. Moreover, on c-MET [1] (ratio of Kd to D15), the “binding affinity, fold weaker than D15” value turned out to be 2 fold. Also, in the series on EBC-1 cells [2] (EBC-1 and Hs746T cells), the “inhibition of cell proliferation, fold weaker than D15” value is recorded as “approximately 10 fold”. The c-MET degradation effect result on c-MET [3] was “no degradation effect”.
For the compound `O=C1CCC(N2C(=O)c3ccccc3C2=O)C(=O)N1` (centres unmarked) [Thalidomide], on c-MET [3], the c-MET degradation effect entry is reported as “none”.
Turning to `N#Cc1cccc(-c2ccc(=O)n(Cc3cccc(-c4ncc(OCC5CCNCC5)cn4)c3)n2)c1` [compound 6], the dissociation constant (Kd) on c-MET [1] came to 9.97 nM.
Regarding `CN1CCC(COc2cnc(-c3cccc(Cn4nc(-c5cccc(C#N)c5)ccc4=O)c3)nc2)CC1` [Tepotinib], the apoptosis rate in the series with EBC-1 cells [4] (EBC-1, 10 nmol/L) is on record as 39.3%; in the series on EBC-1 cells [4] (EBC-1, 100 nmol/L), 59.4%. The IC50 in the series on Hs746T cells turned out to be 2.63 ± 0.72 nM; in the series with HepG2 cells, 476 ± 45 nM; with EBC-1 cells [2] (Homo sapiens, EBC-1, 72 h, read-out: IC50 EBC-1) it was 1.32 ± 0.39 nM; with A549 cells, 277 ± 59 nM. Besides, the “tumor growth inhibition (TGI%)” value with EBC-1 xenograft tumors is 71.9%. This compound also had a clearance in [5] of 70 mL/min/kg.
